Data on one compound can be found in ChEMBL document CHEMBL1138199, “Identification of compounds with anti-West Nile Virus activity” (J Med Chem, 2006).

SMILES strings stand for the structures. pEC50: −log10 of the molar value. Where only a bound is given, the exact number is not on record here.

For data set [1], the system named is BHK-21. Nature of the data set: Cytotoxicity against BHK21 cell line by MTT assay. The format is functional. As to conditions: Mesocricetus auratus. An outline of the steps: (§1)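 MTT cytotoxicity assay run in BHK-21 and Vero cells on compounds giving >50% Rluc inhibition in the primary screens; CC50 reported in µM.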
(In general: Formazan colour is commonly taken as a measure of viable cells.)

Data set [2] concerns West Nile virus. Nature of the data set: Inhibition of West Nile virus in Vero cells at 1.2 uM; values are per cent of control.
Data set [3] has as its system West Nile virus. Nature of the data set: Activity against West Nile virus RlucRep RNA translation in BHK21 cells at 100 uM, 2 hr post transfection. The format is functional, BHK-21. An outline of the steps:
(§2)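 BHK cells transfected with WN RlucRep RNA (transient replicon), incubated with compound at 33 or 100 µM; luciferase read at 2, 4 and 72 h post-transfection. 2 and 4 h signals report viral translation, 72 h reports RNA synthesis. Activity given as percent of luciferase signal versus mock-treated transfection; average of two to three experiments.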

The test system of data set [4] is West Nile virus. Nature of the data set: Inhibition of West Nile virus in Vero cells at 100 uM; values are per cent of control.
The subject of data set [5] is West Nile virus. Nature of the data set: Inhibition of West Nile virus in vero cells at 11 uM; values are per cent of control.
In data set [6] the test system is Vero. Nature of the data set: Cytotoxicity against Vero cells by MTT assay. The format is functional. The note with it: Chlorocebus sabaeus. An outline of the steps:
as §1

The test system of data set [7] is West Nile virus. Nature of the data set: Activity against West Nile virus RlucRep RNA translation in BHK21 cells at 33 uM, 2 hr post transfection. The format is functional, BHK-21. An outline of the steps: as §2
Data set [8] deals with West Nile virus. Nature of the data set: Activity against West Nile virus RlucRep RNA translation in BHK21 cells at 100 uM, 4 hr post transfection. Format: functional, BHK-21. An outline of the steps: as §2
Data set [9] concerns West Nile virus. Nature of the data set: Inhibition of Rluc-FL-WNV replicon in Vero cells. Format: functional, organism-based. An outline of the steps: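 Vero cells infected with full-length WNV carrying Renilla luciferase reporter (Rluc-FL-WNV), covering entry, replication and assembly; inhibition read as suppression of luciferase signal. Compounds first screened at 30 µM in 1% DMSO final, then EC50 (µM) determined.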
(In general: A replicon is a self-replicating genome or part of one, used to study replication in cells.)

The subject of data set [10] is West Nile virus. Nature of the data set: Inhibition of West Nile virus in Vero cells at 3.7 uM; values are per cent of control.
Data set [11] is described as follows: Therapeutic index (CC50/EC50) in BHK21 cells. As to conditions: hamster, read-out: Ratio CC50/EC50. The format is cell-based, BHK-21. The gist of the method: (§3)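 TI computed as CC50/EC50, using MTT CC50 and replicon EC50 in BHK-21 cells, or MTT CC50 and Rluc-FL-WNV EC50 in Vero cells.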
Data set [12] concerns West Nile virus. Nature of the data set: Activity against West Nile virus RlucRep RNA synthesis in BHK21 cells at 100 uM, 72 h post transfection. The format is functional, BHK-21. The gist of the method:
as §2

Data set [13] can be described thus: Therapeutic index (CC50/EC50) in Vero cells. Format: cell-based. The note with it: monkey, read-out: Ratio CC50/EC50. An outline of the steps: as §3
Data set [14] has as its system West Nile virus. Nature of the data set: Activity against West Nile virus RlucRep RNA synthesis in BHK21 cells at 33 uM, 72 hr post transfection. The format is functional, BHK-21. An outline of the steps: as §2
Data set [15] concerns West Nile virus. Nature of the data set: Inhibition of West Nile viral Rluc-Neo-Rep in BHK21 cell line. Format: functional, organism-based. The note with it: BHK-21. The gist of the method: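 BHK-21 cell line stably carrying Rluc-Neo-Rep replicon; inhibition read as suppression of Renilla luciferase signal. Initial screen at 30 µM, 1% DMSO final; EC50 (µM) then determined.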

Data set [16] concerns West Nile virus. Nature of the data set: Inhibition of West Nile virus in Vero cells at 33 uM; values are per cent of control.
Data set [17] relates to West Nile virus. Nature of the data set: Inhibition of West Nile virus in Vero cells at 0.4 uM; values are per cent of control.
Data set [18] concerns West Nile virus. Nature of the data set: Activity against West Nile virus RlucRep RNA translation in BHK21 cells at 33 uM, 4 h post transfection. The format is functional, BHK-21. The gist of the method: as §2
For data set [19], the system named is Vero. Nature of the data set: Inhibition of West Nile viral Rluc-Neo-Rep in Vero cells. As to conditions: Chlorocebus sabaeus. The format is functional, cell-based. An outline of the steps:
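Vero cells containing the Rluc-Neo-Rep replicon, used to check cell-line dependence; inhibition measured as suppression of Renilla luciferase signal, EC50 in µM.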

Data set [20] relates to BHK-21. Nature of the data set: Inhibition of West Nile virus VLP replicon in BHK21 cell line. The note with it: Mesocricetus auratus. The format is functional, cell-based. The gist of the method: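 Naive BHK-21 cells infected with virus-like particles, made by expressing WNV structural proteins in cells carrying the Rluc-Neo-Rep replicon, which package replicon RNA. This captures entry and replication but not assembly. Inhibition is read as suppression of Renilla luciferase signal. Compounds were given in 1% DMSO final, and EC50 is in µM.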

In general, CC50 refers to the concentration at which the toxic effect on the cells reaches its halfway point. Read a low CC50 as greater toxicity to the cells. By remaining activity is commonly meant the activity still measured, relative to the control. A lower remaining activity goes with a large loss of activity. As usually defined, the pEC50 is −log10 of the EC50, conventionally taken in molar units. High values mean a low EC50, low ones a high EC50. For the compound `O=C(Cc1ccc(Cl)cc1)N1N=C(c2cccs2)CC1c1ccc([N+](=O)[O-])cc1` (stereo not given), the CC50 in data set [1] and in data set [6] was more than 300 µM throughout. In data set [2], this compound registered a remaining activity at 1.2 µM of 92%. In addition, the Activity in [3] is 81%; in data set [7], 80%; in [8] it was 93%; in [12], 16%; in [14], 12%; in data set [18], 92%. For the same compound, the remaining activity at 100 µM in [4] was 23%. Further, the remaining activity at 11 µM in [5] was found to be 55%. Moreover, the pEC50 was 4.60 in data set [9], 4.96 in data set [15], 5.15 in data set [19] and 5.10 in data set [20]. The compound further gave a remaining activity at 3.7 µM in data set [10] of 90%. For the same compound, the selectivity ratio was more than 27 in data set [11] and more than 12 in [13]. In data set [16], this compound returned a remaining activity at 33 µM of 23%. In addition, the remaining activity at 0.4 µM in data set [17] was found to be 100%.
